≈ marks a conversion by molar mass, not a printed value. Where “and” joins values, the source holds several entries; their conditions need not be identical. Equal entries are not always repeated. Calls of active or inactive are those of the source. No cut-off for these calls is given here.
Assays:
Chlamydia trachomatis [1] = experiment: Antibacterial activity against Chlamydia trachomatis infected in HeLa cells at 100 uM up to 6 hrs; assay type: functional, organism-based
[2] = Cytotoxicity against human HeLa cells assessed as cell viability at 2 time MIC; assay type: cell-based; settings: read-out: Activity
Chlamydia trachomatis [3] = experiment: Antibacterial activity against Chlamydia trachomatis infected in HeLa cells; assay type: functional
Method in brief: (§1)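 HeLa cells infected with C. trachomatis […] and incubated with compound in a dilution series, with a DMSO-treated control. Chlamydial inclusions are immunostained green and HeLa cells counterstained red. Inclusion size and number and HeLa cell morphology are judged by fluorescence microscopy. MIC is read from the absence of visible inclusions.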

[4] = biological target: Tyrosine-protein phosphatase YopH (Yersinia pseudotuberculosis serotype I (strain IP32953)) (UniProt P08538); experiment: Inhibition of Yersinia pseudotuberculosis phosphatase activity of secreted YopH at 10 uM
Method in brief: (§2)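 Phosphatase activity of YopH secreted by Y. pseudotuberculosis, measured at 10, 20, 50 and 100 µM; expressed as percent inhibition. Some runs used HCl salt form.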

[5] = biological target: Tyrosine-protein phosphatase YopH (Yersinia pseudotuberculosis serotype I (strain IP32953)) (UniProt P08538); experiment: Inhibition of Yersinia pseudotuberculosis phosphatase activity of secreted YopH at 20 uM; method in brief: as §2
[6] = biological target: Tyrosine-protein phosphatase YopH (Yersinia pseudotuberculosis serotype I (strain IP32953)) (UniProt P08538); experiment: Inhibition of Yersinia pseudotuberculosis phosphatase activity of secreted YopH at 50 uM; method in brief: as §2
[7] = biological target: Tyrosine-protein phosphatase YopH (Yersinia pseudotuberculosis serotype I (strain IP32953)) (UniProt P08538); experiment: Inhibition of Yersinia pseudotuberculosis phosphatase activity of secreted YopH at 100 uM; method in brief: as §2
[8] = (§3) Inhibition of type 3 secretion in Yersinia pseudotuberculosis by reporter gene assay
Method in brief: (§4)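 Y. pseudotuberculosis T3S-linked reporter-gene screen, luminescence read on filter-based plate reader; compounds added from DMSO solutions. Tested at 10, 20, 50 and 100 µM, expressed as percent inhibition. EC50 taken from dose-response curves. Activity also checked with detergent present to exclude aggregation.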

[9] = test system: Yersinia pseudotuberculosis; experiment: as §3; method in brief: as §4
[10] = biological target: Tyrosine-protein phosphatase YopH (Yersinia pseudotuberculosis serotype I (strain IP32953)) (UniProt P08538); experiment: Inhibition of Yersinia pseudotuberculosis phosphatase activity of secreted YopH; method in brief: as §2
[11] = test system: Yersinia pseudotuberculosis; experiment: Antibacterial activity against wild type Yersinia pseudotuberculosis infected in mouse J774 cells assessed as increase of host cell viability at 3.1 to 25 uM; assay type: functional, organism-based
Method in brief: (§5)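 J774 macrophages infected with Y. pseudotuberculosis, wild-type (pIB102) or T3S-deficient mutant (pIB604); uninfected control included. Viability read with CalceinAM fluorescence (green conversion in healthy cells). 100% = uninfected cells given DMSO alone.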

[12] = test system: Yersinia pseudotuberculosis; experiment: Antibacterial activity against T3S deficient Yersinia pseudotuberculosis infected in mouse J774 cells assessed as increase of host cell viability at 3.1 to 25 uM; assay type: functional, organism-based; method in brief: as §5
J774 = experiment: Cytotoxicity against mouse J774 cells assessed as cell viability at 3.1 to 25 uM; assay type: cell-based; settings: j774, 25 µM
Chlamydia trachomatis [13] = experiment: Antibacterial activity against Chlamydia trachomatis infected in HeLa cells assessed as reduction of inclusions size at 1.56 uM by fluorescence microscopy analysis; assay type: functional, organism-based; method in brief: as §1
HeLa [14] = experiment: Cytotoxicity against human HeLa cells assessed as visible inclusions by fluorescence microscopy; assay type: cell-based; method in brief: as §1
HeLa [15] = experiment: Cytotoxicity against human HeLa cells assessed as change in morphology by fluorescence microscopy; assay type: cell-based; method in brief: as §1
[16] = test system: Yersinia pseudotuberculosis; experiment: Inhibition of type 3 secretion in Yersinia pseudotuberculosis at 10 uM by reporter gene assay; method in brief: as §4
[17] = test system: Yersinia pseudotuberculosis; experiment: Inhibition of type 3 secretion in Yersinia pseudotuberculosis at 20 uM by reporter gene assay; method in brief: as §4
[18] = test system: Yersinia pseudotuberculosis; experiment: Inhibition of type 3 secretion in Yersinia pseudotuberculosis at 50 uM by reporter gene assay; method in brief: as §4
[19] = test system: Yersinia pseudotuberculosis; experiment: Inhibition of type 3 secretion in Yersinia pseudotuberculosis at 100 uM by reporter gene assay; method in brief: as §4
Chlamydia trachomatis [20] = experiment: Antibacterial activity against Chlamydia trachomatis infected in HeLa cells at 50 uM up to 6 hrs; assay type: functional, organism-based

Tyrosine-protein phosphatase YopH (Yersinia pseudotuberculosis serotype I (strain IP32953)), sequence (P08538 whole entry): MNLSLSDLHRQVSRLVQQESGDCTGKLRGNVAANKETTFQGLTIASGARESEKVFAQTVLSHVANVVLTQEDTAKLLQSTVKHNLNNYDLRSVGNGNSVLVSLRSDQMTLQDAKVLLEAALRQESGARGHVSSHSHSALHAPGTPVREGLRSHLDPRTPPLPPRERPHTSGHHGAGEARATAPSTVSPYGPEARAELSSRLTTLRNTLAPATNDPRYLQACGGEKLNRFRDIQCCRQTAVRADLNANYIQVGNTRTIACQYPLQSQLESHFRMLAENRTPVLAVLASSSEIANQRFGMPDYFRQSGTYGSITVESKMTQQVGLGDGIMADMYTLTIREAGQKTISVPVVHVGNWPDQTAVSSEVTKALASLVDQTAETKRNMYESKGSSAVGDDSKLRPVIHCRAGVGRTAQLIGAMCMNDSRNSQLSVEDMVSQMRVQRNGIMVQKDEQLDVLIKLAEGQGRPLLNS

Row | SMILES | inhibition [16] | inhibition [17] | inhibition [18] | inhibition [19] | further results
1 | O=[N+]([O-])c1cc(CN2CCN(c3ccc(F)cc3)CC2)c(O)c2ncccc12 |  |  |  |  | Activity (Chlamydia trachomatis [1]): inactive; viability [2]: 90.2%; MIC (Chlamydia trachomatis [3]): 3.13 µM (≈ 1.2 µg/mL); inhibition [4]: 17% and 38%; inhibition [5]: 56% and 66%; inhibition [6]: 88% and 81%; inhibition [7]: 94% and 83%; EC50 [8]: 6.24 µM; inhibition [9]: Dose-dependent effect; inhibition [10]: Dose-dependent effect; Activity [11]: Active; Activity [12]: inactive; Activity (J774): Toxic; Activity (Chlamydia trachomatis [13]): Active; Activity (HeLa [14]): Non-toxic; Activity (HeLa [15]): Non-toxic
2 | COc1c(CN2CCN(c3ccccc3)CC2)cc(Br)c2cccnc12 | inactive | inactive | inactive | inactive | 
3 | Oc1c(CN2CCN(c3ccc(F)cc3)CC2)ccc2cccnc12 | inactive | inactive | 58% | 95% | 
4 | CCOc1ccccc1N1CCN(Cc2cc(Cl)c3cccnc3c2O)CC1 | inactive | inactive | 37% | 89% | 
5 | Oc1c(CN2CCN(c3ccccn3)CC2)cc(Cl)c2cccnc12 | inactive | inactive | 80% | 98% | 
6 | O=[N+]([O-])c1ccc(O)c(CN2CCN(c3ccccc3)CC2)c1 | inactive | inactive | inactive | inactive | 
7 | Oc1c(CN2CCCCC2)cc(Cl)c2cccnc12 | inactive | inactive | 8% | 12% | 
8 | O=[N+]([O-])c1ccc(O)c(CN2CCN(c3ccc(Cl)cc3)CC2)c1 | inactive | inactive | inactive | inactive | 
9 | O=[N+]([O-])c1cc(CN2CCN(c3ccccc3)CC2)c(O)c2ccccc12 | inactive | inactive | inactive | inactive | 
10 | Cc1cccc(N2CCN(Cc3cc(Br)c4cccnc4c3O)CC2)c1 | inactive | inactive | 41% | 81% | 
11 | Oc1c(CN2CCN(c3ccccc3)CC2)cc(Cl)c2cccnc12 | inactive | inactive | 14% and 22% |  | 
12 | Oc1c(CN2CCN(c3ccc(F)cc3)CC2)cc(Cl)c2cccnc12 | inactive | inactive | 93% | 97% | 
13 | Oc1c(CN2CCN(c3ccc(F)cc3)CC2)cc(Br)c2cccnc12 | inactive | inactive | 78% | 89% | 
14 | O=[N+]([O-])c1cc(CN2CCN(c3ccccc3)CC2)c(O)c2ncccc12 | 66% | 88% | 94% | 97% | Activity (Chlamydia trachomatis [1]): inactive; viability [2]: 66.3%; MIC (Chlamydia trachomatis [3]): 25 µM (≈ 9.11 µg/mL); inhibition [4]: 49%; inhibition [5]: 73%; inhibition [6]: 77%; inhibition [7]: 79%; EC50 [8]: 12.4 µM; inhibition [9]: Dose-dependent effect; inhibition [10]: Dose-dependent effect; Activity [11]: Active; Activity [12]: inactive; Activity (J774): Toxic
15 | COc1c(CN2CCN(c3ccccc3)CC2)cc(Cl)c2cccnc12 | inactive | inactive | inactive | inactive | 
16 | CN1CCN(Cc2cc(Cl)c3cccnc3c2O)CC1 | inactive | inactive | inactive | 48% | 
17 | O=[N+]([O-])c1cc(CN2CCC(c3ccccc3)C2)c(O)c2ncccc12 (racemic) | 54% | 79% | 95% | 98% | Activity (Chlamydia trachomatis [20]): inactive; viability [2]: 92.1%; MIC (Chlamydia trachomatis [3]): 12.5 µM (≈ 4.37 µg/mL); inhibition [4]: 47%; inhibition [5]: 64%; inhibition [6]: 68%; inhibition [7]: 69%; EC50 [8]: 14.6 µM; inhibition [9]: Dose-dependent effect; inhibition [10]: Dose-dependent effect; Activity [11]: Active; Activity [12]: inactive; Activity (J774): Toxic
18 | CC1CN(Cc2cc([N+](=O)[O-])c3cccnc3c2O)CC(C)O1 (stereo not drawn) | inactive | inactive | 76% | 93% | 
19 | COc1ccccc1N1CCN(Cc2cc([N+](=O)[O-])c3cccnc3c2O)CC1 | inactive | 25% | 77% | 85% | 

Source: ChEMBL document CHEMBL2021762, “Derivatives of 8-hydroxyquinoline--antibacterial agents that target intra- and extracellular Gram-negative pathogens” (Bioorg Med Chem Lett, 2012)
